# From PubChem BioAssay
# This is a sample that favours compounds with a hit; in the whole collection about 2.9% have one here.
# TRPC6 act = mouse TRPC6 channel activators, primary screen, cell-based, HEK293, membrane potential dye; HEK293-TRPC6 membrane potential dye fluorescence; stronger effect = higher value; B-score at 10 µM; 310,000 compounds, 0.13% hits; AID 2550, 2010;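 active = B-score of the integrated fluorescence ratio above library mean plus 3 SD, and starting fluorescence ratio within library mean plus 5 SD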;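 note: higher score means more depolarization so channel activation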
# TRPC6 inhibitor = mouse TRPC6 channel inhibitors, primary screen, cell-based, HEK293, membrane potential dye; AID 2553, 2010; ACh-evoked depolarization; stronger effect = lower value; B-score at 10 µM; 310,000 compounds, 1.1% hits;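 active = B-score under library mean minus 3 SD, initial fluorescence not abnormally high, positive integrated signal ratio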;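 note: B-score derived from integrated fluorescence ratio over the kinetic read; more negative B-score means stronger inhibition of depolarization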
# TRPC4 block = inhibitors of mouse TRPC4 channel, primary screen, Fluo4 calcium, HEK293 TRPC4beta/mu-opioid cells | AID 2247, 2010 | 300,000 compounds, 0.39% hits | DAMGO-evoked Fluo4 calcium flux; stronger effect = lower value | B-score at 10 µM | Short transient receptor potential channel 4 (Mus musculus), Q9QUQ5;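 active = B-score over 3 SD under the library average, no early fluorescence shift, positive overall ratio signal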
# Target sequence (Q9QUQ5 whole entry, looked up): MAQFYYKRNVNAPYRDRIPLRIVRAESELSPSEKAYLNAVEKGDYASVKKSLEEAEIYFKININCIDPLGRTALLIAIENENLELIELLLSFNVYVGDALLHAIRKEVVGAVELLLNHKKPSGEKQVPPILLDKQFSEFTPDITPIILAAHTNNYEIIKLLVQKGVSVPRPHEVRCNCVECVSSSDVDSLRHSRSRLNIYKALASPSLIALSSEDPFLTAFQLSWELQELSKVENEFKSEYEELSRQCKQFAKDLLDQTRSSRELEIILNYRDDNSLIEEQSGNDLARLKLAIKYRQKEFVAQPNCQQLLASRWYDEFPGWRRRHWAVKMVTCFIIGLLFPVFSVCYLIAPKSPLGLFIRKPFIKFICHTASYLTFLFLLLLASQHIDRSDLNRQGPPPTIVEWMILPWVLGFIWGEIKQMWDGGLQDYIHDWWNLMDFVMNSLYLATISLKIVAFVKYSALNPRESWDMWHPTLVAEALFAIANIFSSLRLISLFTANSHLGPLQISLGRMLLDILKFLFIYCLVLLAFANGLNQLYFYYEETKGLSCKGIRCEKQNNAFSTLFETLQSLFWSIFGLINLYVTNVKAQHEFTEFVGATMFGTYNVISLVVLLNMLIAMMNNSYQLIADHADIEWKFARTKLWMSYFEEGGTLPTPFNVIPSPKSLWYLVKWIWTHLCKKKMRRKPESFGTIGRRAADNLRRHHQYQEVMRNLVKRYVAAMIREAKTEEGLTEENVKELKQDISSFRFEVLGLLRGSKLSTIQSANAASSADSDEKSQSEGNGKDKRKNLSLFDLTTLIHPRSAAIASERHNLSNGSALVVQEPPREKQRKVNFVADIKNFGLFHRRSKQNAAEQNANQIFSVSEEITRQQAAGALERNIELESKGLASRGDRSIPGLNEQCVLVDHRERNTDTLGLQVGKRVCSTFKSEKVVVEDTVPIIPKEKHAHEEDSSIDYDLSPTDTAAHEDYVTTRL
#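 Assay system – HEK293 line stably carrying TRPC4beta and mu-opioid receptor · Doses – single dose · Detection – Fluo4 calcium-dye fluorescence, kinetic read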
# TRPC4 act = activators of mouse TRPC4 channel, primary screen, Fluo4 calcium, HEK293 TRPC4beta/mu-opioid cells; Fluo4 calcium fluorescence; stronger effect = higher value; AID 2237, 2010; B-score at 10 µM; 310,000 compounds, 0.49% hits;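 active = B-score above 5 SD of library B-scores, and initial fluorescence ratio not above library mean plus 5 SD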;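 note: positive B-score marks a calcium rise read as TRPC4 activation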
#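 System – HEK293 cells stably co-expressing mouse TRPC4beta and mu-opioid receptor · Signal – Fluo4 calcium-sensitive dye fluorescence, kinetic, 1 Hz baseline · Benchmarks – buffer (low) and maximal DAMGO (high) · Read-out – B score of integrated fluorescence ratio per well · Incubation – dye loading 45 min room temperature, 110 s kinetic read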
# TRPC4 PAM = positive allosteric modulators of TRPC4, primary screen, cell-based, mouse TRPC4beta, HEK293 mu-opioid, Fluo-4 calcium | Short transient receptor potential channel 4 (Mus musculus), Q9QUQ5 | DAMGO EC20, Fluo-4 Ca2+ flux; stronger effect = higher value | B-score at 10 µM | 310,000 compounds, 0.42% hits | AID 2227, 2009;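 active = B-score of calcium response area above 5 SD of library B-scores, with initial fluorescence ratio within 5 SD of library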;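 note: B-score of integrated fluorescence ratio over time as area under calcium response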
# Kir21 block = inhibitors of mouse Kir2.1 inward-rectifier potassium channel. Inward rectifier potassium channel 2 (Mus musculus), P35561. HEK293-Kir2.1, FluxOR thallium flux fluorescence; stronger effect = lower value. B-score at 10 µM. 310,000 compounds, 0.85% hits;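 active = fluorescence ratio B-score at or below minus 3 SD of library scores, with starting-brightness B-score within 2 SD, cut at about -4.2 in these data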;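 note: channel flux triggered by added potassium and thallium sulfate stimulus; B-score of peak minus minimum fluorescence over baseline after thallium stimulus; more negative B-score means stronger Kir2.1 block with less thallium influx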
# TRPC4 spec 2 = second selectivity test of TRPC6 inhibitors: effect on mouse TRPC4. AID 2776. HEK293 TRPC4/MOR, membrane potential dye fluorescence; channel activated by saturating DAMGO dose. inhibition, % at 10 µM. 920 compounds, 42% hits. shares compounds with TRPC6 inhibitor;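 active = compounds whose fluorescence signal differed from control wells by over 3 SD, either direction, in both duplicate plates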
# TRPC4 spec = mouse TRPC4 modulation by TRPC6 hits, confirmation, selectivity assay for TRPC6 inhibitor project, cell-based, HEK293 TRPC4/mu-opioid, membrane potential dye; AID 2777, 2010; activity change, negative = inhibition, % at 10 µM; membrane potential fluorescence; shares compounds with TRPC6 inhibitor; 920 compounds, 61% hits;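 active = rise or fall in signal beyond 3 SD of buffer-only wells in both replicate plates, either sign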;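 note: integrated kinetic ratio of fluorescence range over baseline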
# HEK293 MPD ctr 2-1 = nonspecific membrane potential effects, parental HEK293, confirmation, counter-screen for TRPC6 inhibitor project, cell-based, second counter screen. shares compounds with TRPC6 inhibitor. parental HEK293 membrane potential dye fluorescence; maximal acetylcholine challenge after compound addition. signal change vs control, % at 10 µM. 920 compounds, 31% hits;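 active = membrane potential signal moving either way by over 3 SD of the maximum-effect control, in both duplicate plates, meaning non-specific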
# HEK293 MPD ctr-1 = membrane potential modulation in parental HEK293, confirmation, counter-screen for TRPC6 inhibitor project, cell-based; membrane potential signal change, % at 10 µM; 920 compounds, 60% hits; shares compounds with TRPC6 inhibitor; AID 2780, 2010; parental HEK293 membrane potential dye fluorescence;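 active = membrane potential signal shifting up or down by more than 3 SD of buffer-only wells, on both duplicate plates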
# HEK293 MPD ctr-2 = parental HEK293 membrane potential modulation, confirmation, counter-screen for TRPC6 modulator project, cell-based. shares compounds with TRPC6 inhibitor. 2,400 compounds, 51% hits. membrane potential dye fluorescence. membrane potential signal change, % at 10 µM;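 active = membrane potential signal moves up or down beyond 5 SD from buffer-only wells, on both duplicate plates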
# HEK293 MPD ctr 2-2 = second check of TRPC6 modulator effects in parental HEK293 cells. shares compounds with TRPC6 inhibitor. membrane potential dye fluorescence; after compound, maximal acetylcholine stimulation. inhibition, % at 10 µM. 2,400 compounds, 14% hits;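 active = membrane potential signal drops by more than 5 SD from the mean control signal, in both duplicate plates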;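 note: plate controls were acetylcholine ECmax control wells for no effect and buffer only wells for full effect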
# TRPC4 ctr mod = TRPC4 modulation by TRPC6 hit compounds, confirmation, selectivity assay for TRPC6 modulator project, cell-based, HEK293 TRPC4/mu-opioid, membrane potential dye, mouse; shares compounds with TRPC6 inhibitor; membrane potential fluorescence; percent change from control (negative = decrease, positive = increase), % at 10 µM; 2,400 compounds, 69% hits; AID 488927, 2010;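 active = membrane potential signal moved up or down beyond 5 SD of buffer control wells, in both duplicate plates, actives on both sides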;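 note: plate controls were assay buffer wells for no effect and DAMGO maximal-effect wells for full effect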
# TRPC4/MOR inh 2 = mouse TRPC4 off-target activity of TRPC6 modulators, second screen; shares compounds with TRPC6 inhibitor; HEK293 TRPC4/mu-opioid, membrane potential dye fluorescence; stimulated with maximal-effect DAMGO; inhibition, % at 10 µM; 2,400 compounds, 55% hits; AID 488928;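 active = drop in membrane potential signal beyond 5 SD of the control wells in both duplicate plates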;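 note: TRPC4 counter screen for TRPC6 hits run under conditions tuned for TRPC6 not TRPC4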
# TRPC6 block conf = mouse TRPC6 channel inhibitors, confirmation, HEK293 cells, membrane potential dye, duplicate | shares compounds with TRPC6 inhibitor | ACh-evoked depolarization | inhibition, % at 10 µM | 3,300 compounds, 43% hits | AID 488960, 2010;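 active = fluorescence ratio falls more than 5 SD below the full-stimulation control mean, in both duplicate runs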;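 note: integrated fluorescence ratio of peak minus minimum over baseline after agonist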
# TRPC6 act confirm = mouse TRPC6 channel activators, confirmation, HEK293 cells, membrane potential dye, duplicate; shares compounds with TRPC6 inhibitor; activation, % at 10 µM; HEK293-TRPC6 membrane potential dye fluorescence, FDSS; 2,800 compounds, 11% hits;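 active = ratio signal rise beyond 5 SD above unstimulated control wells' mean, seen in both duplicate runs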;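 note: plate controls were buffer EC0 wells for no effect and acetylcholine ECmax response for full effect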
# The depositor's hits bear a star; i = inactive; · = no result given.
SMILES,TRPC6 act,TRPC6 inhibitor,TRPC4 block,TRPC4 act,TRPC4 PAM,Kir21 block,HEK293 MPD ctr-2,HEK293 MPD ctr 2-2,TRPC4 ctr mod,TRPC4/MOR inh 2,TRPC6 block conf,TRPC6 act confirm,others
COC(=O)c1oc2ccc(Br)cc2c1NC(=O)CN1CCN(C)CC1,i,-5.5*,i,i,i,0.36,i,i,-16%*,52%*,48%*,i,
COc1ccccc1Nc1nc(N)nc(CSC(=S)N2CCN(c3ccccc3)CC2)n1,i,i,i,i,i,1.7,·,·,·,·,·,·,
CCOC(=O)c1c(C)cc(C)n2c1nc1ccccc12,i,-8.1*,i,i,i,-0.21,·,·,·,·,i,i,TRPC4 spec 2=i;TRPC4 spec=-21%*;HEK293 MPD ctr 2-1=i;HEK293 MPD ctr-1=-250%*
O=C(Nc1ccccc1-c1ccccc1)NC1CC2CCCC(C1)N2CCc1ccccc1 (stereo not drawn),i,-7*,i,i,i,-0.46,·,·,·,·,65%*,i,TRPC4 spec 2=46%*;TRPC4 spec=i;HEK293 MPD ctr 2-1=i;HEK293 MPD ctr-1=-0.2%*
Cc1cccc(NC(=S)NC2CC3CCCC(C2)N3Cc2cccs2)c1 (stereo not drawn),i,-7*,i,i,i,-1.6,·,·,·,·,i,i,TRPC4 spec 2=i;TRPC4 spec=i;HEK293 MPD ctr 2-1=i;HEK293 MPD ctr-1=-0.4%*
CCN1CCN(c2ccc([N+](=O)[O-])c(Sc3nc4ccccc4[nH]3)c2)CC1,i,-5.4*,i,i,i,0.04,i,i,-12%*,61%*,46%*,i,
CCc1ccc(NCc2ccc(OC)c(Cn3ccnc3)c2)cc1,i,-5.4*,i,i,i,-1.1,i,i,-10%*,52%*,40%*,i,
C=CCc1cc(OC)ccc1OCCN(C)Cc1ccccc1,i,i,i,i,i,-1.7,·,·,·,·,·,·,
C=CCN(c1nc(C)cc(OC)n1)S(=O)(=O)c1ccc(C)cc1,i,i,i,i,i,-0.02,·,·,·,·,·,·,
O=C(Nc1ncccc1O)C1CCN(S(=O)(=O)c2ccc3ccccc3c2)CC1,i,i,i,i,i,3,·,·,·,·,·,·,
CC(C)(C)c1ccc(S(=O)(=O)N2CCC(CO)(CC3CCCCO3)CC2)cc1 (stereo not drawn),i,-5.8*,i,i,i,0.53,i,i,17%*,i,i,·,
CC1=Nc2ccc(C)c3nc(C)cc(c23)N1c1ccc(C)cc1,i,-13*,i,i,i,1.8,-157%*,88%*,-33%*,82%*,87%*,i,
Cc1ccc(Nc2c(-c3ccc(N4CCOCC4)cc3)nc3ncccn23)cc1C,i,-6.1*,i,i,i,1.9,i,i,-26%*,80%*,i,i,
CCN(CC)CCN(C(=O)C1=COCCO1)c1nc2cc(C)cc(C)c2s1,i,-6.7*,i,i,i,-3.3,·,·,·,·,i,i,TRPC4 spec 2=44%*;TRPC4 spec=i;HEK293 MPD ctr 2-1=i;HEK293 MPD ctr-1=0.6%*
Cc1ccccc1NC(=O)CSc1nc2ccccc2c(=O)n1C,i,i,i,i,i,1.1,·,·,·,·,·,·,
CCOc1ccc(NC(=O)CC(Cc2cc(C)cc(C)c2)C(=O)O)cc1 (stereo not drawn),i,-5.6*,i,i,i,0.79,i,i,i,i,i,i,
Cc1onc(-c2c(Cl)cccc2Cl)c1NC(=O)NN(C)C,i,i,i,i,i,0.1,·,·,·,·,·,·,
CCOc1ccccc1Oc1c(C)oc2cc(OC(=O)c3ccco3)ccc2c1=O,i,i,i,i,i,-0.54,·,·,·,·,·,·,
O=C(COc1ccccc1)NC1CCN(Cc2ccccc2)CC1,i,i,i,i,i,-0.16,·,·,·,·,·,·,
